# In the library only some 1.7% were active in any assay of this set; here they are far more common.
# HIV Rev-RRE inh: HIV Rev-RRE protein-RNA interaction inhibition | P05866 | Rev peptide-RRE RNA binding, FRET | inhibition, % at 8 µM | 97,000 compounds, 0.79% hits | AID 704;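 active = inhibition above the screen-wide mean plus 3 SD, cut at about 35% in these data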;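 note: 0% = median DMSO wells and 100% = median Neomycin B control wells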
# Target sequence (P05866 whole entry, looked up): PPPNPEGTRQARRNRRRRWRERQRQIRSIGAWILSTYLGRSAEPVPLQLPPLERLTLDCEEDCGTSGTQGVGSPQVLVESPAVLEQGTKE
#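 Assay system: Labelled RRE RNA duplex and labelled Rev peptide | Times: 5 min preincubation and 15 min binding, 25 °C | Detection: FRET, ex 480 nm, em 540 and 671 nm | Evaluation: % inhibition of FRET ratio versus controls | Benchmarks: DMSO wells as 0% and neomycin B wells as 100% inhibition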
# S1P2 ag: agonists of human S1P2 receptor; S1P2-expressing cell line, agonist reporter read-out; activation, % at 4.5 µM; 97,000 compounds, 0.46% hits; AID 729; in the data active = activation above about 16%;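 note: 0% = vehicle low control and 100% = maximal reference agonist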
# Target sequence (O95136 whole entry, looked up): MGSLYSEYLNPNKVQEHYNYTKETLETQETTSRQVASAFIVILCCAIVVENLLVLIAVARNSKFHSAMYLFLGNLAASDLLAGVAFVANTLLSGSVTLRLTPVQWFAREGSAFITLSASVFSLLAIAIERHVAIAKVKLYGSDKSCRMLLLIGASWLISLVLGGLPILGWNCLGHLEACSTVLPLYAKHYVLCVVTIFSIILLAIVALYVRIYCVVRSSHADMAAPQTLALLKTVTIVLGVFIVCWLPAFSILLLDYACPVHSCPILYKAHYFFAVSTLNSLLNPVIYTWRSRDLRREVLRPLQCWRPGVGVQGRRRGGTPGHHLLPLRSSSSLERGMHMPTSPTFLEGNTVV
# GALR2 blocker: GALR2 (human) receptor antagonism; GALR2-expressing cells, antagonist mode; inhibition, % at 4 µM; AID 828; O43603; 140,000 compounds, 0.39% hits; in the data active = inhibition above about 27%;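 note: cells stimulated with galanin 1-16 at roughly its EC80; 0% = agonist challenge control and 100% = basal control without agonist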
# S1P2 blocker: S1P2 (human) receptor antagonism; cell-based S1P2 antagonist assay, inhibition at 5 uM; 97,000 compounds, 0.21% hits; inhibition, % at 5 µM; O95136; AID 736; in the data active = inhibition above about 45%;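 note: CRE beta-lactamase reporter cells expressing human S1P2 stimulated with S1P; 0% = agonist at EC80 alone and 100% = agonist plus reference antagonist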
# GALR2 agonist: activates the human galanin receptor 2; GALR2-expressing cells, agonist activation read-out; O43603; activation, % (concentration not given with the values); 140,000 compounds, 0.48% hits; in the data active = activation above about 5%, passing the limit was not always enough;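 note: 0% = vehicle buffer wells and 100% = reference agonist at full effect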
# EphB4 ephrin blk: blocks human EphB4 binding to ephrin-B2 | 97,000 compounds, 0.15% hits | EphB4 LBD / TNYL-RAW-Alexa532 peptide, fluorescence polarization | P54760 | inhibition, % at 7 µM;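 active = inhibition above the screen-wide mean inhibition plus 3 SD, cut at about 15% in these data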;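 note: 0% = DMSO wells and 100% = excess unlabeled TNYL-RAW peptide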
# Numbers without * were called inactive; . = no result given; [ ] = another dose, or the depositor's remark.
SMILES,HIV Rev-RRE inh,S1P2 ag,GALR2 blocker,S1P2 blocker,GALR2 agonist,EphB4 ephrin blk
Cc1nn(-c2ccccc2)c2c1C(c1ccc([N+](=O)[O-])cc1)N1C(=N2)C(=O)Nc2ccccc21 (stereo not drawn),.,.,4,.,0,.
CCCCNc1c2c3c(cccc3n(C)c1=O)C(=O)c1ccccc1-2,142*[fluorescence artefact?],-3,20,8,-1,15
CN(C)c1ccc(NC(=O)c2cccc(N3C(=O)C4C5C=CC(C5)C4C3=O)c2)cc1 (stereo not drawn),-5,-4,47*,-2,-3,0
COc1ccc(CCNc2c([N+](=O)[O-])c(=O)oc3ccccc23)cc1OC,0,-2,2,-6,-1,1
COc1ccc(CNC(=O)C(C#N)c2nc3ccccc3nc2N2CCCC2)cc1 (stereo not drawn),36*,0,7,3,0,11
COc1ccc(CNCC(O)(c2ccc(Cl)cc2)c2ccc(Cl)cc2)cc1OC,63*,-2,-20,19,-1,-5
Cc1nn(-c2ccc([N+](=O)[O-])cc2)c2c1C(c1cccc(Br)c1)N1C(=N2)C(=O)Nc2ccccc21 (stereo not drawn),.,.,6,.,0,.
COc1cc(N2CCCC2)c(OC)cc1/C=C(/C#N)c1cccc(F)c1,117*[fluorescence artefact?],-4,5,9,-3,7
CC(C)C1N=C2c3ccccc3N=C(SCc3cc(=O)n4cc(Cl)ccc4n3)N2C1=O (stereo not drawn),13,25*,-9,-34,0,-6
COC(=O)c1ccc2c(c1)C(C)(C)C(/C=C/c1ccc(OC)c(OC)c1OC)=[N+]2C,31,-10,-7,48*,0,-5
Cc1cccc(-c2noc(CN(C(=O)C(c3ccccc3)c3ccccc3)C(C)C)n2)c1,1,-3,1,3,-2,-7
CCOc1ccc(N2CSC3=C(C#N)C(c4ccco4)CC(=O)N3C2)cc1 (stereo not drawn),6,-3,-5,-1,-2,-2
COc1cc(C2C(C#N)=C(C)NC3=C2C(=O)c2ccccc23)cc(OC)c1OC (stereo not drawn),3,7,31*,-2,-2,8
Cn1c(=O)c(NCCO)c2c3c(cccc31)C(=O)c1ccccc1-2,142*[fluorescence artefact?],-4,18,-1,1,31*[fluorescence artefact?]
Cc1ccc(Nc2nnc(SCc3cc(=O)n4cc(C)ccc4n3)s2)cc1,.,.,4,.,-2,.
Cc1sc2ncn(CC(=O)OC(C)C)c(=O)c2c1C,5,-3,2,9,-1,2
Cc1cc(C(=O)CN2C(=O)CCC2=O)c(C)n1Cc1ccccc1,1,150*,-11,-41,0,7
COc1cccc(-c2cc(C(=O)Nc3cc(C)on3)no2)c1,2,-5,-6,8,6.2*,6
O=C(Nc1cc(Cl)cc(Cl)c1)c1cccc(OC(F)F)c1,13,-3,5,-5,-1,1
COc1ccc(/C=C/c2ccncc2)c2ccccc12,141*[fluorescence artefact?],3,-13,-33,-1,-3
Cc1ccc(-c2csc(=S)n2CC(=O)OCC(=O)NCc2ccc(F)cc2)cc1,10,-4,17,17,-1,6
O=C(Nc1ccc(Cl)cc1)OCCn1nnnc1C(c1ccccc1Cl)N1CCOCC1 (stereo not drawn),15,-3,-4,28,-1,11
Cn1c(-c2cc3ccc(OC(=O)C(C)(C)C)cc3oc2=O)nc2ccccc21,2,34*,21,2,46*,7
O=C1OC(NC(=O)c2ccccc2)C(n2cc(CO)nn2)=C1Cl (stereo not drawn),6,-11,2,24,-1,6
CCOC(=O)C(Sc1cc(C)nc(N)n1)C(C)=O (stereo not drawn),7,-4,4,10,-3,-2
SMILES,HIV Rev-RRE inh,S1P2 ag,GALR2 blocker,S1P2 blocker,GALR2 agonist,EphB4 ephrin blk
O=C(O)CCCN1C(=O)/C(=C/c2ccc(-c3nc4ccccc4s3)o2)SC1=S,71*,-7,-13,9,-4,-5
CCCS(=O)(=O)c1nnnn1-c1cccc(OC)c1,.,.,84*,.,-1,.
COc1ccc(C(=O)Nc2cc(OC)nc(OC)n2)cc1,1,0,1,-14,-1,0
Cc1cccc(N2CCN(c3cc(C)nc4nnnn34)CC2C)c1 (stereo not drawn),.,.,7,.,5.4*,.
NC(=O)c1ccc(NC(=O)C2CCCO2)cc1 (stereo not drawn),2,219*,-2,6,-3,-1
CC1CCCC(C)N1C(=O)Cn1cc(/C=C2/C(=O)Nc3ccccc32)c2ccccc21 (stereo not drawn),11,-8,6,3,-3,2
COC(=O)c1ccc2c(c1)C(C)(C)C(/C=C/c1ccc(O)cc1)=[N+]2C,79*[fluorescence artefact?],6,25,37,6.8*,-57
Cc1ccc(Cn2ccc(NC(=O)c3cc(CC(C)C)on3)n2)cc1,.,.,5,.,-3,.
CC(C)(C)C1CCC2(CC1)NC(=S)N(c1ccccc1)N2 (stereo not drawn),-3,1,20,-1,-2,1
COc1ccc(-c2nn(-c3ccccc3)cc2CNC(=O)c2cccc([N+](=O)[O-])c2)cc1,.,.,-10,.,-2,.
CCc1nccn1S(=O)(=O)c1cc(C)c(OC)cc1C,4,16*,-3,-6,-3,-2
CCCc1cc(=O)[nH]c(-n2[nH]c3c(c2=O)CCCC3)n1,69*,-3,11,7,-1,-5
NC(=S)Nc1cccc2cc3ccccc3cc12,102*[fluorescence artefact?],1,18,17,2,-7
CCOC(=O)Cc1csc(NC(=O)c2sc3nc4ccc(CC)cc4cc3c2N)n1,85*[fluorescence artefact?],-8,3,0,-1,4
COc1cc(/C=c2\s/c(=C(/C#N)C(=O)N3CCCC3)n(-c3ccccc3)c2=O)ccc1O,46*,-10,-2,-1,0,-5
O=C1C=C(NCc2ccc(Cl)cc2)CCC1,.,.,-11,.,-2,.
COCc1nnc(NC(=O)CC(c2ccccc2)c2ccccc2)s1,0,-8,-11,-3,-3,17*
CN(C)/C=C(\C#N)c1nc2ccccc2[nH]1,10,-6,6,-9,-4,3
Cc1cccc(NC(=O)c2ccc(S(=O)(=O)N(C)C)cc2)n1,1,2,7,15,-1,18*
CCOC(=O)C1=C(C)Nc2sc(C(=O)c3ccc(OC)cc3)c(N)c2C1c1ccc(C(=O)OC)cc1 (stereo not drawn),.,.,-2,.,5.6*,.
N#CCSc1nc2cc(C(=O)N3CCC(C(N)=O)CC3)ccc2c2nc3ccccc3n12,6,37*,-8,-23,0,4
N#C/C(=C/c1ccc(-c2ccc(S(N)(=O)=O)cc2)o1)C(=O)Nc1ccccc1,.,.,-3,.,0,.
O=C(O)CCC(=O)N1CCN(c2nc(-c3ccccc3Cl)c3cc(Br)ccc3n2)CC1,0,16*,9,-15,10,16*
CCCNC(=S)N1CCC(C(=O)c2ccc(OC)cc2)CC1,.,.,2,.,0,.
COc1ccc(OCCNc2cc(N3CCCCC3)ccc2[N+](=O)[O-])cc1,8,-1,2,-33,-3,-2
C=CCn1c(NCCc2ccccc2)nc2c1c(=O)n(C)c(=O)n2C,5,-5,21,33,-2,16*
O=C(NC1CCCCCC1)C1CCC(CNS(=O)(=O)c2ccc(Br)s2)CC1 (stereo not drawn),.,.,-7,.,5.3*,.

# High-throughput results (PubChem BioAssay)
